Measured values reported in ChEMBL document CHEMBL1152809, “Structure-activity relationships of orotidine-5'-monophosphate decarboxylase inhibitors as anticancer agents” (J Med Chem, 2009).
Activity calls are given as the source filed them. The rule behind the calls is not given here.

Legend:
OVCAR-4 = test: Antitumor activity against human OVCAR4 cells after 3 days by WST1 assay; type: functional, cell-based; settings: OVCAR-4, 72 h
Summary of the method: (§1)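 Cell lines grown in Iscove's MDM with 5% FCS, 50 µM 2-mercaptoethanol, penicillin and streptomycin; suspension lines kept at 0.5-1.5 × 10^6 cells/mL, adherent lines subconfluent. Cells seeded in triplicate at 10^4 cells/100 µL. Compounds were dissolved in water and added immediately at 0 to 100 µM final. WST.1 read at 440 nm on day 3; IC50 taken from OD versus concentration plots.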

COLO 205 = test: Antitumor activity against human COLO205 cells after 3 days by WST1 assay; type: functional, cell-based; settings: COLO 205, 72 h; summary of the method: as §1
ML1 = test: Induction of apoptosis in human OCI-AML1 cells by […]/propidium iodide staining assay; type: functional, cell-based
Summary of the method: (§2)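 Cells seeded in duplicate at 10^5 cells/mL; inhibitors added straight after seeding at 4 µM final, water in control wells. Cells harvested every 24 h, washed in PBS, stained with Annexin V/propidium iodide (1:200) and analysed by FACS; apoptotic cells scored as Annexin V+/PI-, necrotic as Annexin V+/PI+.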

PBMC = test: Cytotoxicity against human PBMC cells by WST1 assay; type: cell-based
Summary of the method: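 Donor PBMCs isolated on Ficoll-Hypaque from blood diluted 1:1 in PBS, washed twice in PBS and stimulated with 3 µg/mL concanavalin A. Seeded in triplicate at 10^5 cells/100 µL; compounds in water added immediately, 0-100 µM final. WST.1 absorbance at 440 nm on day 3; IC50 from OD versus concentration plots.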

[1] = Cytotoxicity against human CCD-967 cells up to 4 uM after 3 days by WST1 assay; type: cell-based; settings: ccd-967, 72 h
Summary of the method: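 Cells grown in Iscove's MDM with 5% FCS, 50 µM 2-mercaptoethanol and antibiotics, kept subconfluent if adherent. Seeded in triplicate at 10^4 cells/100 µL with compounds (in water) added at once, 0 to 100 µM final. WST.1 formazan read at 440 nm on day 3; IC50 from OD versus concentration.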

Hs-578T = test: Antitumor activity against human Hs 578T cells up to 4 uM after 3 days by WST1 assay; type: functional, cell-based; summary of the method: as §1
T47D = test: Antitumor activity against human T47D cells up to 4 uM after 3 days by WST1 assay; type: functional, cell-based; summary of the method: as §1
SNB-19 = test: Antitumor activity against human SNB19 cells up to 4 uM after 3 days by WST1 assay; type: functional, cell-based; summary of the method: as §1
OCI-Ly7 = test: Induction of apoptosis in human OCI-LY7 cells 4 uM by […]/propidium iodide staining assay; type: functional, cell-based; summary of the method: as §2
Homo sapiens = organism: Homo sapiens; test: Induction of apoptosis in human OCI-My 2 cells 4 uM by […]/propidium iodide staining assay; type: functional, cell-based; summary of the method: as §2
[2] = Antitumor activity against human MDA468 cells after 3 days by WST1 assay; type: functional, cell-based; settings: MDA-MB-468, 72 h; summary of the method: as §1
[3] = Antitumor activity against human OCI-AML1 cells after 3 days by WST1 assay; type: functional, cell-based; settings: ML1, 72 h; summary of the method: as §1
OCI-AML2 = test: Antitumor activity against human OCI-AML2 cells after 3 days by WST1 assay; type: functional, cell-based; settings: OCI-AML2, 72 h; summary of the method: as §1
[4] = Antitumor activity against human OCI-LY7 cells after 3 days by WST1 assay; type: functional, cell-based; settings: OCI-Ly7, 72 h; summary of the method: as §1
[5] = Antitumor activity against human OCI-My 2 cells after 3 days by WST1 assay; type: functional, cell-based; settings: 72 h; summary of the method: as §1
[6] = Antitumor activity against human SKW3 cells after 3 days by WST1 assay; type: functional, cell-based; settings: SKW3, 72 h; summary of the method: as §1
MCF7 = test: Antitumor activity against human MCF7 cells after 3 days by WST1 assay; type: functional, cell-based; settings: MCF7, 72 h; summary of the method: as §1
[7] = Antitumor activity against human LOX cells after 3 days by WST1 assay; type: functional, cell-based; settings: 72 h; summary of the method: as §1
SKW3 = test: Induction of apoptosis in human SKW3 cells at 4 uM by annexin V/propidium iodide staining assay
[8] = (§3) Irreversible inhibition of Methanobacterium thermoautotrophicum ODCase; design: species or system Methanothermobacter thermautotrophicus
[9] = system: Methanothermobacter thermautotrophicus; test: as §3
[10] = target: Orotidine 5'-phosphate decarboxylase (Methanobacterium thermoautotrophicum, UniProt O26232); test: Reversible inhibition of Methanobacterium thermoautotrophicum ODCase; design: species or system Methanothermobacter thermautotrophicus
Summary of the method: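 Inhibitor levels span 0-1.0 µM up to 0-4.0 mM depending on compound. Rates from heat flow fitted to a competitive model for Ki; experiments in triplicate.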

Sequence of Orotidine 5'-phosphate decarboxylase (O26232 whole entry): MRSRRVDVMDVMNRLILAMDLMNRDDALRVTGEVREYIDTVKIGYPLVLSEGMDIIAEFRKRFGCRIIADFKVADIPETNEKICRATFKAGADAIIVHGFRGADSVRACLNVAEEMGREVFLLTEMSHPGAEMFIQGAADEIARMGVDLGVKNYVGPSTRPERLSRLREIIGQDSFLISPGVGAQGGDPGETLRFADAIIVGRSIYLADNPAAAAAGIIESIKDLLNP

SMILES	IC50 (OVCAR-4)	IC50 (COLO 205)	Activity (ML1)	IC50 (PBMC)	Activity [1]	Activity (Hs-578T)	Activity (T47D)	Activity (SNB-19)	Activity (OCI-Ly7)	Activity (Homo sapiens)	IC50 [2]	IC50 [3]	IC50 (OCI-AML2)	IC50 [4]	IC50 [5]	IC50 [6]	IC50 (MCF7)	IC50 [7]	Activity (SKW3)	other results
Nc1c(F)c(=O)[nH]c(=O)n1[C@@H]1O[C@H](CO)[C@@H](O)[C@H]1O	2 µM	3.3 µM	Active	> 10 µM	Not Active	inactive	inactive	inactive	Active	Active	2.6 µM	0.7 µM	0.9 µM	1.3 µM	0.9 µM	0.6 µM	1.4 µM	3.4 µM	Active	–
[N-]=[N+]=Nc1c(F)c(=O)[nH]c(=O)n1[C@@H]1O[C@H](CO)[C@@H](O)[C@H]1O	1.5 µM	3.8 µM	Active	> 10 µM	Not Active	inactive	inactive	inactive	Active	Active	1.8 µM	0.6 µM	0.7 µM	0.7 µM	0.6 µM	0.4 µM	1 µM	2.3 µM	Active	–
[N-]=[N+]=Nc1cc(=O)[nH]c(=O)n1[C@@H]1O[C@H](COP(=O)(O)O)[C@@H](O)[C@H]1O	–	–	–	–	–	–	–	–	–	–	–	–	–	–	–	–	–	–	–	Ki [8]: 0.6 µM; Kinact [9]: 61.2 h⁻¹; Ki [10]: 0.2 µM
